Measurements as given in publication PMC8419023 (Structure (London, England : 1993), 2021).
Changes are numbered by the printed parent chain. Names may count otherwise.

Key:
[1] = target: CDK2-cyclin A (Homo sapiens, UniProt P20248+P24941); experiment: GST pull down, CDK2-cyclin A; assay type: binding; details: 25 mM HEPES pH 7.5, 150 mM NaCl, 1 mM DTT, 0.01% NP-40; 1 h, 4°C; SDS-PAGE; three experiments; Figure 1B
Procedure, shortened: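 Bacterially expressed proteins: CDK2 (1–298) as a GST fusion, cyclin A (1–432 or 173–432) as a 6XHis fusion. […] Incubated 1 h at 4 °C with mild agitation, washed three times in binding buffer, and bound material analysed by SDS-PAGE; repeated 2–3 times.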

[2] = system: CDK2-cyclin A (Surface 2, hydrophobic patch); experiment: Fluorescence polarization displacement of FITC-p27^27−36 from CDK2-cyclin A; assay type: binding, human

B1: Skp2^Δ1−88: Skp2 lacking the first 88 residues (protein)
chain 1: RENFPGVSWDSLPDELLLGIFSCLCLPELLKVSGVCKRWYRLASDESLWQTLDLTGKNLHPDVTGRLLSQGVIAFRCPRSFMDQPLAEHFSPFRVQHMDLSNSVIEVSTLHGILSQCSKLQNLSLEGLRLSDPIVNTLAKNSNLVRLNLSGCSGFSEFALQTLLSSCSRLDELNLSWCFDFTEKHVQVAVAHVSETITQLNLSGYRKNLQKSDLSTLVRRCPNLVHLDLSDSVMLKNDCFQEFFQLNYLQHLSLSRCYDIIPETLLELGEIPTLKTLQVFGIVPDGTLQLLKEALPHLQINCSHFTTIARPTIGNKKNQEIWGIKCRLTLQKPSCL
chain 2: MPSIKLQSSDGEIFEVDVEIAKQSVTIKTMLEDLGMDPVPLPNVNAAILKKVIQWCTHHKDDPGSGGTDDIPVWDQEFLKVDQGTLFELILAANYLDIKGLLDVTCKTVANMIKGKTPEEIRKTFNIKNDFTEEEEAQVRKENQWCEEK
modifications: left off: GST, end not stated, kept | His6, end not stated, state not stated
- pull down / binding of CDK2-cyclin A^173−432 with or without Cks1 [1]: could not bind CDK2-cyclin A in the absence of Cks1

B2: 4A mutant of Skp2^1−424: full-length Skp2 with L32A/L33A/S39A/L41A (Motif 1 mutant) (protein)
chain 1: MHRKHLQEIPDLSSNVATSFTWGWDSSKTSEAASGMGVAAAEKEEPDSENIPQELLSNLGHPESPPRKRLKSKGSDKDFVIVRRPKLNRENFPGVSWDSLPDELLLGIFSCLCLPELLKVSGVCKRWYRLASDESLWQTLDLTGKNLHPDVTGRLLSQGVIAFRCPRSFMDQPLAEHFSPFRVQHMDLSNSVIEVSTLHGILSQCSKLQNLSLEGLRLSDPIVNTLAKNSNLVRLNLSGCSGFSEFALQTLLSSCSRLDELNLSWCFDFTEKHVQVAVAHVSETITQLNLSGYRKNLQKSDLSTLVRRCPNLVHLDLSDSVMLKNDCFQEFFQLNYLQHLSLSRCYDIIPETLLELGEIPTLKTLQVFGIVPDGTLQLLKEALPHLQINCSHFTTIARPTIGNKKNQEIWGIKCRLTLQKPSCL
chain 2: B1 chain 2
modifications: left off: GST, end not stated, cleaved | His6, end not stated, cleaved
- loss of displacement effectiveness versus wild-type ([2]; mutant versus wild-type Skp2^1−424, FITC-p27^27−36, Figure 4F): 3 fold

B3: F79A/I81A/R83A: full length Skp2 (Skp1-Skp2^1−424) with Motif 2 mutation F79A/I81A/R83A (protein)
chain 1: B2 chain 1 with A32L, A33L, A39S, A41L, F79A, I81A, R83A
chain 2: B1 chain 2
modifications: left off: GST, end not stated, cleaved | His6, end not stated, cleaved
- IC50 ([2]; 25 nM FITC-p27^27−36, CDK2-cyclin A 6.25 μM, HEPES pH 7.5, 30 min, N=4, Figure 3E): not determinable
- displacement of FITC-p27^27−36 (in words) ([2]; CDK2-cyclin A 6.25 μM, N=4, Figure 3E): greatly compromised for this function
